The text below walks through data of ChEMBL document CHEMBL5346913, “C-glycosides analogues of the okadaic acid central fragment exert neuroprotection via restoration of PP2A-phosphatase activity: A rational design of potential drugs for Alzheimer's disease targeting tauopathies” (Eur J Med Chem, 2023).

SMILES strings stand for the structures. Active and inactive are the calls of the source. The calls are words filed in the database; no cut-off is given here.

One data set relates to Cortical neurone. Description: Neuroprotective activity against glutamate-induced excitotoxicity in rat cortical neurons assessed as protection against cell damage at 1 uM preincubated with compound for 24 hrs followed by glutamate addition and measured after 20 hrs by MTT assay relative to control. It counts as functional. The conditions noted are these: time 44 hrs.
The subject of data set [1] is SH-SY5Y. In words: Neuroprotective activity against okadaic acid-induced cytotoxicity in human SH-SY5Y cells assessed as protection against cell death at 1 uM incubated for 24 hrs by MTT assay relative to control. It counts as functional. The method, boiled down: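 SH-SY5Y cells were pre-incubated 24 h with compound at 1 μM, then co-incubated with okadaic acid 20 nM for 20 h. Viability was read by MTT reduction. Results are % protection relative to okadaic acid-treated cells without compound, as mean ± SEM of at least 4 independent experiments.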
(Tetrazolium dyes change colour on reduction, which living cells bring about.)

Data set [2] concerns SH-SY5Y. In words: Activation of PP2A in human SH-SY5Y cells assessed as restoration of cytostatin-induced phosphatase activity inhibition at 1 uM preincubated with compound for 24 hrs followed by okadaic acid addition and measured after 18 hrs by pNPP method. It counts as cell-based. The settings on record: filed as activator, time 42.0 hrs, in the assay text read “followed by cytostatin addition” for “followed by okadaic acid addition”. An outline of the steps: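 Cells were SH-SY5Y (70000/well), preincubated 24 h with compound, then given cytostatin 2 μM plus compound 1 μM for 18 h; pNPP-measured phosphatase activity normalized to untreated control; mean ± SEM, at least 3 independent experiments.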

The test system of data set [3] is SH-SY5Y. Description: Neuroprotective activity against cytostatin-induced cytotoxicity in human SH-SY5Y cells assessed as protection against cell death at 1 uM […] by MTT assay relative to control. It counts as functional.
The subject of data set [4] is SH-SY5Y. Description: Neuroprotective activity against rotenone/oligomycin-induced oxidative stress in human SH-SY5Y cells assessed as protection against cell death at 1 uM incubated for 20 to 24 hrs by MTT assay relative to control. The conditions noted are these: time 20-24 hrs.
Data set [5] relates to SH-SY5Y. In words: Activation of PP2A in human SH-SY5Y cells assessed as restoration of okadaic acid-induced phosphatase activity inhibition at 1 uM preincubated with compound for 24 hrs followed by okadaic acid addition and measured after 18 hrs by pNPP method. It counts as cell-based. The settings on record: time 42.0 hrs. The method, boiled down:
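SH-SY5Y cells (MEM/F12, 10% FBS, 70000 cells/well) preincubated 24 h with compound, then exposed to OA 15 nM plus compound 1 μM for 18 h; phosphatase activity by pNPP method, normalized to untreated control; mean ± SEM, at least 4 independent experiments.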

The subject of data set [6] is HEK293T. In words: Activation of GFP-tagged PP2A-B55alpha (unknown origin) transfected in HEK293T cells using K-R-pT-I-R-R peptide as substrate assessed as recovery of OA-induced PP2A inhibition by measuring increase in substrate phospho hydrolysis at 1 uM measured at 15 to 30 mins by Malachite green method. It counts as cell-based. The conditions noted are these: Homo sapiens, filed as activator, time 15-30 min.

Data set [7] can be described thus: Permeability of the compound in porcine brain by spectrophotometry based PAMPA-BBB assay. The conditions noted are these: pig. In general terms: PAMPA measures passive passage across an artificial lipid membrane.
Data set [8] deals with HEK293T. Description: Activation of GFP-tagged PP2A-B56alpha (unknown origin) transfected in HEK293T cells using K-R-pT-I-R-R peptide as substrate assessed as recovery of OA-induced PP2A inhibition by measuring increase in substrate phospho hydrolysis at 1 uM measured at 15 to 30 mins by Malachite green method. It counts as cell-based. The settings on record: Homo sapiens, filed as activator, time 15-30 min.

Another data set deals with Mus musculus. Description: Cognitive enhancing effect in LPS-induced mouse model of cognitive impairment assessed as fold change in time exploring the new object at 10 mg/ml, ip by object recognition test. It counts as functional. The method, boiled down: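 Mice injected i.p. with LPS 1 mg/mL and co-injected i.p. with compound 10 mg/mL; object recognition test: day 1 arena familiarization, day 2 two identical objects, day 3 one replaced by an object differing in shape and size; exploration recorded 10 min; new vs old object exploration time compared; mean ± SEM.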

Data set [9] concerns the target Glycogen synthase kinase-3 beta (Homo sapiens) (UniProt P49841). Description: Inhibition of okadaic-acid induced GSK-3beta hyperphosphorylation at Ser9 residue in human SH-SY5Y cells at 0.1 uM preincubated with compound for 24 hrs followed by okadaic acid addition and measured after 20 hrs by Western blot analysis. It counts as cell-based. The conditions noted are these: time 44.0 hrs. An outline of the steps:
(§1)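 After 24 h preincubation with compound 0.1 μM, SH-SY5Y cells incubated 20 h with OA 20 nM plus compound; western blot for pTau (Ser202/Thr205) and pGSK-3β (Ser9); mean ± SEM of at least 3 independent experiments.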
A general note: A western blot detects proteins with antibodies after separation by electrophoresis.

For data set [10], the target named is Microtubule-associated protein tau (Homo sapiens) (UniProt P10636). Description: Inhibition of okadaic-acid induced tau hyperphosphorylation at Ser202/Thr205 residues in human SH-SY5Y cells at 0.1 uM preincubated with compound for 24 hrs followed by okadaic acid addition and measured after 20 hrs by Western blot analysis. It counts as cell-based. The conditions noted are these: time 44.0 hrs. The method, boiled down:
as §1

Chain of Glycogen synthase kinase-3 beta (Homo sapiens) (P49841 whole entry, looked up): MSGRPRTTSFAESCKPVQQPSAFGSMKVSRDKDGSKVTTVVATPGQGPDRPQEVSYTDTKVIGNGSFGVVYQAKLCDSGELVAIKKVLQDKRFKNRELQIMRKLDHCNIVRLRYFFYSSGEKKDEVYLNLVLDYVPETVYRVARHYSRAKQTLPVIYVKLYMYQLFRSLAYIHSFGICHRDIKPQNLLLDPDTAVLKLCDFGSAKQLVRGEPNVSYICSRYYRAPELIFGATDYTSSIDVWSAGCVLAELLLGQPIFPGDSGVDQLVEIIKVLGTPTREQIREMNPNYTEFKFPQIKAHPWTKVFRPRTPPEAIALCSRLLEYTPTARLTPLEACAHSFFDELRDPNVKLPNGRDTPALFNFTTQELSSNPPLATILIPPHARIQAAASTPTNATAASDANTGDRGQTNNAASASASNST
Chain of Microtubule-associated protein tau (Homo sapiens) (P10636 whole entry): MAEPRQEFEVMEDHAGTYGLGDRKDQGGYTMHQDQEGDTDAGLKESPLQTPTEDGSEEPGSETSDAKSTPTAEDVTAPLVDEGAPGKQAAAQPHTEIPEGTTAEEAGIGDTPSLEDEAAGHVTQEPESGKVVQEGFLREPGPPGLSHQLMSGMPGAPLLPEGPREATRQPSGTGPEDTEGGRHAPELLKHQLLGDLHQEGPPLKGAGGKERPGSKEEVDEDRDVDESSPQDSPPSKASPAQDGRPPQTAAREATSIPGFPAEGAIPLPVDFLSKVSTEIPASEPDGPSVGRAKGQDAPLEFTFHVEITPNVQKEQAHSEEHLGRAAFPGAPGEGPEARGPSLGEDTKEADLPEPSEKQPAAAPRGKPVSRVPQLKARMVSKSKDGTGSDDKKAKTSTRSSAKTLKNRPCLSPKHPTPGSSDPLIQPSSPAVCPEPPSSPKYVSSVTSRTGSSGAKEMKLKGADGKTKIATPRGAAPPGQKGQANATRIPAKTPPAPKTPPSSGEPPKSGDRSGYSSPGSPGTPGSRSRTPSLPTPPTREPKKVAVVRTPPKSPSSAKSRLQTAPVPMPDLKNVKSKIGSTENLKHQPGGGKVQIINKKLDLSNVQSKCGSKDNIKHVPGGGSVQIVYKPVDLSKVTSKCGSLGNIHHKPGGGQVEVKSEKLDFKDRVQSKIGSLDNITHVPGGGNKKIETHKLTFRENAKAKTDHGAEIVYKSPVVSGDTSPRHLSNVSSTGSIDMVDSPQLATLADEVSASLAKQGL

`CC1(C)OC[C@H]2O[C@H](C[C@@H](O)CO)C=C[C@@H]2O1`: the Activity in the data set on Cortical neurone was 15%; in the data set on SH-SY5Y [1], 45%; in the data set with SH-SY5Y [3], 56%; in the data set with SH-SY5Y [4], 24%. The outcome in the data set with SH-SY5Y [2] was Active.
With `O=C(OCCC[C@@H]1C=C[C@@H]2OC(c3ccccc3)OC[C@H]2O1)c1ccccc1` (some centres not stated), the Activity came out at 8% with Cortical neurone, 72% in the data set with SH-SY5Y [1], 47% with SH-SY5Y [3] and 7% in the data set with SH-SY5Y [4]. In addition, the outcome in the data set on SH-SY5Y [5] was inactive.
As to `C=CC[C@@H]1C=C[C@H](OC(C)=O)[C@@H](COC(C)=O)O1`, the Activity stood at 19% with Cortical neurone, 84% with SH-SY5Y [1], 47% with SH-SY5Y [3] and 23% in the data set on SH-SY5Y [4].
Taken in the same sequence, the figures for `C=CC[C@@H]1C=C[C@@H]2OC(c3ccccc3)OC[C@H]2O1` (some centres not stated) were 15%, 80%, 49% and 26%.
Turning to `CC1(C)OC[C@H]2O[C@H](C[C@H](O)CO)C=C[C@@H]2O1`, the result in the data set with HEK293T [6], with SH-SY5Y [2], in the data set on SH-SY5Y [5] (filed as activator) and in the data set with HEK293T [8] was Active. For the same compound, the Activity in the data set with Cortical neurone worked out at 20%; in the data set with SH-SY5Y [1] it was 72%; with SH-SY5Y [3], 64%; with SH-SY5Y [4], 16%. The permeability entry in data set [7] was “Permeable”. For the same compound, the “fold change (FC)” value in the data set on Mus musculus worked out at 2.4. Also, the inhibition result in [9] and in [10] was “Active” each time.
For `OC[C@@H](O)C[C@@H]1C=C[C@@H]2OC(c3ccccc3)OC[C@H]2O1` (some centres not stated), the Activity with Cortical neurone amounted to 13%; in the data set with SH-SY5Y [1] it was 73%; in the data set on SH-SY5Y [3], 54%; with SH-SY5Y [4], 27%. Also, in the data set with SH-SY5Y [2], the outcome was Active.
For the compound `CC1(C)OC[C@H]2O[C@H](CCCOC(=O)c3ccccc3)C=C[C@@H]2O1`, the Activity turned out to be 17% in the data set on Cortical neurone, 69% in the data set with SH-SY5Y [1], 37% in the data set on SH-SY5Y [3] and 15% in the data set with SH-SY5Y [4]. In the data set on SH-SY5Y [5], the outcome was inactive.
In the case of `COc1ccc2[nH]cc(CCNC(C)=O)c2c1` [MELATONIN], the Activity with SH-SY5Y [4] is 28%.
Consider `OCCC[C@@H]1C=C[C@@H]2OC(c3ccccc3)OC[C@H]2O1` (some centres not stated), for which the Activity in the data set with Cortical neurone is on record as 12%; in the data set on SH-SY5Y [1], 82%; in the data set on SH-SY5Y [3], 52%; with SH-SY5Y [4], 29%.
The matching figures for `C=CC[C@@H]1C=C[C@@H]2OC(C)(C)OC[C@H]2O1`: 8%, 50%, 50% and 63%.
Take `CC12CC3CC(C)(C1)CC(N)(C3)C2` [MEMANTINE]: the Activity with Cortical neurone came out at 22%; in the data set on SH-SY5Y [1] it was 60%; in the data set with SH-SY5Y [3] it was 57%.
`O=C(OCCC[C@@H]1C=C[C@H](O)[C@@H](CO)O1)c1ccccc1`: the Activity in the data set with Cortical neurone turned out to be 17%; with SH-SY5Y [1] it was 20%; in the data set with SH-SY5Y [3], 1%; in the data set with SH-SY5Y [4], 3%. The outcome in the data set on SH-SY5Y [5] was inactive.
With `OC[C@H](O)C[C@@H]1C=C[C@@H]2OC(c3ccccc3)OC[C@H]2O1` (some centres not stated), the Activity worked out at 29% in the data set on Cortical neurone, 40% in the data set with SH-SY5Y [1], 21% with SH-SY5Y [3] and 10% in the data set with SH-SY5Y [4]. Besides, the outcome in the data set on SH-SY5Y [2] and in the data set with SH-SY5Y [5] (filed as activator) was Active.
`C=CC[C@@H]1C=C[C@H](O)[C@@H](CO)O1`: the Activity was 15% in the data set on Cortical neurone, 72% in the data set with SH-SY5Y [1], 45% in the data set with SH-SY5Y [3] and 30% in the data set on SH-SY5Y [4]. Also, the outcome in the data set on SH-SY5Y [2] was Active.
On to `CC1(C)OC[C@H]2O[C@H](CCCO)C=C[C@@H]2O1`, for which the Activity in the data set with Cortical neurone came out at 6%; with SH-SY5Y [1], 81%; in the data set on SH-SY5Y [3], 45%; in the data set on SH-SY5Y [4] it was 5%.
